Assay results published in ChEMBL document CHEMBL3286094, “Synthesis and biological evaluation of novel bisbenzimidazoles as Escherichia coli topoisomerase IA inhibitors and potential antibacterial agents” (J Med Chem, 2014).
Values after ≈ are worked out from the molar mass of the structure shown. Active and inactive are the calls of the source. The rule behind the calls is not given here.

Key:
Escherichia coli [1] = assay: Antibacterial activity against ampicillin/ciprofloxacin/gentamicin/tetracycline-resistant Escherichia coli 555 assessed as growth inhibition after 18 to 24 hrs by broth microdilution method; type: functional
Escherichia coli [2] = assay: Bactericidal activity against ciprofloxacin-resistant Escherichia coli 72 by agar plating method; type: functional
Escherichia coli [3] = assay: Bactericidal activity against ampicillin/kanamycin/trimethoprim/tetracyclin/ciprofloxacin/nalidixic acid-resistant Escherichia coli 81 by agar plating method; type: functional
Escherichia coli [4] = assay: Bactericidal activity against chloramphenicol/ampicillin/kanamycin/trimethoprim/ciprofloxacin/nalidixic acid-resistant Escherichia coli 132 by agar plating method; type: functional
Escherichia coli [5] = assay: Bactericidal activity against ampicillin/chloramphenicol/ciprofloxacin/gentamicin/tetracycline-resistant Escherichia coli 401 by agar plating method; type: functional
Escherichia coli [6] = assay: Bactericidal activity against ampicillin/ciprofloxacin/gentamicin/tetracycline-resistant Escherichia coli 555 by agar plating method; type: functional
[7] = Inhibition of Escherichia coli DNA topoisomerase-1A using supercoiled pHOT1 plasmid DNA as substrate assessed as inhibition of DNA relaxation after 30 mins by agarose gel electrophoresis
Summary of the method: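 Supercoiled plasmid DNA incubated with E. coli Topo IA in the presence of compound at […]. Relaxation products were resolved by electrophoresis on 1% agarose gel.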

Escherichia coli [8] = assay: Inhibition of Escherichia coli DNA gyrase using relaxed pHOT1 plasmid DNA as substrate assessed as inhibition of DNA supercoiling up to 100 uM after 30 mins by agarose gel electrophoresis
Homo sapiens = species on record: Homo sapiens; assay: Inhibition of human DNA topoisomerase-1B using supercoiled pHOT1 plasmid DNA as substrate assessed as inhibition of DNA relaxation at 100 uM after 30 mins by agarose gel electrophoresis
Escherichia coli [9] = assay: Antibacterial activity against Escherichia coli ATCC 25922 assessed as growth inhibition after 18 to 24 hrs by broth microdilution method; type: functional
Escherichia coli [10] = assay: Antibacterial activity against ciprofloxacin-resistant Escherichia coli 72 assessed as growth inhibition after 18 to 24 hrs by broth microdilution method; type: functional
Escherichia coli [11] = assay: Antibacterial activity against ampicillin/trimethoprim/nalidixic acid-resistant Escherichia coli 118 assessed as growth inhibition after 18 to 24 hrs by broth microdilution method; type: functional
Escherichia coli [12] = assay: Antibacterial activity against chloroamphenicol/ampicillin/kanamycin/trimethoprim/ciprofloxacin/nalidixic acid-resistant Escherichia coli 85 assessed as growth inhibition after 18 to 24 hrs by broth microdilution method; type: functional
Escherichia coli [13] = assay: Antibacterial activity against gentamicin/kanamycin/tetracycline/nalidixic acid-resistant Escherichia coli 360 assessed as growth inhibition after 18 to 24 hrs by broth microdilution method; type: functional
Escherichia coli [14] = assay: Antibacterial activity against ampicillin/tetracycline/gentamicin-resistant Escherichia coli 451 assessed as growth inhibition after 18 to 24 hrs by broth microdilution method; type: functional
Escherichia coli [15] = assay: Antibacterial activity against chloramphenicol/ampicillin/trimethoprim/ciprofloxacin/nalidixic acid-resistant Escherichia coli 59 assessed as growth inhibition after 18 to 24 hrs by broth microdilution method; type: functional
Escherichia coli [16] = assay: Antibacterial activity against ampicillin/kanamycin/trimethoprim/tetracyclin/ciprofloxacin/nalidixic acid-resistant Escherichia coli 81 assessed as growth inhibition after 18 to 24 hrs by broth microdilution method; type: functional
Escherichia coli [17] = assay: Antibacterial activity against chloramphenicol/ampicillin/kanamycin/trimethoprim/ciprofloxacin/nalidixic acid-resistant Escherichia coli 132 assessed as growth inhibition after 18 to 24 hrs by broth microdilution method; type: functional
Escherichia coli [18] = assay: Antibacterial activity against chloramphenicol/ampicillin/kanamycin/trimethoprim/ciprofloxacin/nalidixic acid-resistant Escherichia coli 151 assessed as growth inhibition after 18 to 24 hrs by broth microdilution method; type: functional
Escherichia coli [19] = assay: Antibacterial activity against ampicillin/chloramphenicol/ciprofloxacin/gentamicin/tetracycline-resistant Escherichia coli 401 assessed as growth inhibition after 18 to 24 hrs by broth microdilution method; type: functional
Escherichia coli [20] = assay: Bactericidal activity against multidrug-resistant Escherichia coli IS 54 isolated from water source by agar plating method; details: IS 54, Water
Escherichia coli [21] = assay: Bactericidal activity against ampicillin/tetracycline/piperacillin-resistant Escherichia coli WB31 isolated from water source by agar plating method
Escherichia coli [22] = assay: Bactericidal activity against ampicillin/trimethoprim/piperacillin-resistant Escherichia coli MKNJ isolated from water source by agar plating method
Escherichia coli [23] = assay: Bactericidal activity against ampicillin/chloramphenicol/tetracycline/trimethoprim/ciprofloxacin-resistant Escherichia coli KK45 isolated from water source by agar plating method
Escherichia coli [24] = assay: Antibacterial activity against multidrug-resistant Escherichia coli IS 54 isolated from water source assessed as growth inhibition after 18 to 24 hrs by broth microdilution method; details: IS 54, Water
Escherichia coli [25] = assay: Antibacterial activity against ampicillin/tetracycline-resistant Escherichia coli IP18 isolated from water source assessed as growth inhibition after 18 to 24 hrs by broth microdilution method
Escherichia coli [26] = assay: Antibacterial activity against tetracycline/trimethoprim-resistant Escherichia coli IST isolated from water source assessed as growth inhibition after 18 to 24 hrs by broth microdilution method
Escherichia coli [27] = assay: Bactericidal activity against cefazolinl/ampicillin/piperacillin/cefuroxime/cefepime/cefotaxime/tetracycline/ciprofloxacin-resistant Escherichia coli NG3 isolated from water source by agar plating method
Escherichia coli [28] = assay: Bactericidal activity against cefazolinl/ampicillin/piperacillin/cefuroxime/cefepime/cefotaxime/tetracycline/trimethoprim-resistant Escherichia coli KK16 isolated from water source by agar plating method
Escherichia coli [29] = assay: Antibacterial activity against ampicillin/tetracycline/piperacillin-resistant Escherichia coli WB31 isolated from water source assessed as growth inhibition after 18 to 24 hrs by broth microdilution method
Escherichia coli [30] = assay: Antibacterial activity against ampicillin/trimethoprim/piperacillin-resistant Escherichia coli MKNJ isolated from water source assessed as growth inhibition after 18 to 24 hrs by broth microdilution method
Escherichia coli [31] = assay: Antibacterial activity against ampicillin/trimethoprim/cefazolinl/piperacillin/cefuroxime/cefoxitine/cefepime/cefotaxime-resistant Escherichia coli KP21 isolated from water source assessed as growth inhibition after 18 to 24 hrs by broth microdilution method
Escherichia coli [32] = assay: Antibacterial activity against cefazolinl/ampicillin/piperacillin/cefuroxime/cefepime/cefotaxime/tetracycline/trimethoprim-resistant Escherichia coli KK16 isolated from water source assessed as growth inhibition after 18 to 24 hrs by broth microdilution method

CCCN1CCN(c2ccc3nc(-c4ccc5nc(-c6ccc(OCC)cc6)[nH]c5c4)[nH]c3c2)CC1
MIC50 (Escherichia coli [1]): 4 µg/mL (≈ 8.32 µM) | MIC90 (Escherichia coli [1]): 6.8 µg/mL (≈ 14.1 µM) | MBC (Escherichia coli [2]): 4 µg/mL (≈ 8.32 µM) | MBC (Escherichia coli [3]): 2 µg/mL (≈ 4.16 µM) | MBC (Escherichia coli [4]): 4 µg/mL (≈ 8.32 µM) | MBC (Escherichia coli [5]): 2 µg/mL (≈ 4.16 µM) | MBC (Escherichia coli [6]): 8 µg/mL (≈ 16.6 µM) | IC50 [7]: 2000 nM | inhibition (Escherichia coli [8]): inactive | inhibition (Homo sapiens): inactive | MIC50 (Escherichia coli [9]): 0.2 µg/mL (≈ 0.416 µM) | MIC90 (Escherichia coli [9]): 3.3 µg/mL (≈ 6.87 µM) | MIC50 (Escherichia coli [10]): 2 µg/mL (≈ 4.16 µM) | MIC90 (Escherichia coli [10]): 3.1 µg/mL (≈ 6.45 µM) | MIC50 (Escherichia coli [11]): 1 µg/mL (≈ 2.08 µM) | MIC90 (Escherichia coli [11]): 1.7 µg/mL (≈ 3.54 µM) | MIC50 (Escherichia coli [12]): 1 µg/mL (≈ 2.08 µM) | MIC90 (Escherichia coli [12]): 1.7 µg/mL (≈ 3.54 µM) | MIC50 (Escherichia coli [13]): 1 µg/mL (≈ 2.08 µM) | MIC90 (Escherichia coli [13]): 1.6 µg/mL (≈ 3.33 µM) | MIC50 (Escherichia coli [14]): 1 µg/mL (≈ 2.08 µM) | MIC90 (Escherichia coli [14]): 1.7 µg/mL (≈ 3.54 µM) | MIC50 (Escherichia coli [15]): 2 µg/mL (≈ 4.16 µM) | MIC90 (Escherichia coli [15]): 3.4 µg/mL (≈ 7.07 µM) | MIC50 (Escherichia coli [16]): 1 µg/mL (≈ 2.08 µM) | MIC90 (Escherichia coli [16]): 1.6 µg/mL (≈ 3.33 µM) | MIC50 (Escherichia coli [17]): 2 µg/mL (≈ 4.16 µM) | MIC90 (Escherichia coli [17]): 3.5 µg/mL (≈ 7.28 µM) | MIC50 (Escherichia coli [18]): 1 µg/mL (≈ 2.08 µM) | MIC90 (Escherichia coli [18]): 1.7 µg/mL (≈ 3.54 µM) | MIC50 (Escherichia coli [19]): 1 µg/mL (≈ 2.08 µM) | MIC90 (Escherichia coli [19]): 1.7 µg/mL (≈ 3.54 µM) | MBC (Escherichia coli [20]): 2 µg/mL (≈ 4.16 µM) | MBC (Escherichia coli [21]): 2 µg/mL (≈ 4.16 µM) | MBC (Escherichia coli [22]): 4 µg/mL (≈ 8.32 µM) | MBC (Escherichia coli [23]): 2 µg/mL (≈ 4.16 µM) | MIC50 (Escherichia coli [24]): 0.5 µg/mL (≈ 1.04 µM) | MIC90 (Escherichia coli [24]): 1.6 µg/mL (≈ 3.33 µM) | MIC50 (Escherichia coli [25]): 1 µg/mL (≈ 2.08 µM) | MIC90 (Escherichia coli [25]): 3.4 µg/mL (≈ 7.07 µM) | MIC50 (Escherichia coli [26]): 0.5 µg/mL (≈ 1.04 µM) | MIC90 (Escherichia coli [26]): 1.7 µg/mL (≈ 3.54 µM) | MBC (Escherichia coli [27]): 2 µg/mL (≈ 4.16 µM) | MBC (Escherichia coli [28]): 2 µg/mL (≈ 4.16 µM) | MIC50 (Escherichia coli [29]): 0.5 µg/mL (≈ 1.04 µM) | MIC90 (Escherichia coli [29]): 1.7 µg/mL (≈ 3.54 µM) | MIC50 (Escherichia coli [30]): 1 µg/mL (≈ 2.08 µM) | MIC90 (Escherichia coli [30]): 3.5 µg/mL (≈ 7.28 µM) | MIC50 (Escherichia coli [31]): 0.5 µg/mL (≈ 1.04 µM) | MIC90 (Escherichia coli [31]): 3.8 µg/mL (≈ 7.91 µM) | MIC50 (Escherichia coli [32]): 0.5 µg/mL (≈ 1.04 µM) | MIC90 (Escherichia coli [32]): 1.8 µg/mL (≈ 3.75 µM)
